Test results reported in ChEMBL document CHEMBL4304792, “Cinnamonitrile Adjuvants Restore Susceptibility to β-Lactams against Methicillin-Resistant Staphylococcus aureus” (ACS Med Chem Lett, 2019).
In brackets after ≈: the same amount, converted by molar mass. Activity calls are given as the source filed them. The rule behind the calls is not given here.

Experiments:
[1] = test system: Staphylococcus aureus; assay: Potentiation of oxacillin induced antibacterial activity against methicillin susceptible Staphylococcus aureus NRS72 assessed as reduction in oxacillin MIC at 20 uM measured after 16 to 20 hrs in presence of 2% NaCl by microdilution broth method; type: functional
Procedure, shortened: (§1)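 Oxacillin MIC was measured against methicillin-susceptible strains with the adjuvant fixed at 20 μM. Potentiation was expressed as fold reduction of the oxacillin MIC relative to oxacillin alone.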

[2] = test system: Staphylococcus aureus; assay: Potentiation of oxacillin induced antibacterial activity against methicillin susceptible Staphylococcus aureus NRS11 assessed as reduction in oxacillin MIC at 20 uM measured after 16 to 20 hrs in presence of 2% NaCl by microdilution broth method; type: functional; procedure, shortened: as §1
[3] = test system: Staphylococcus aureus; assay: Potentiation of oxacillin induced antibacterial activity against Staphylococcus aureus USA200-NRS383 assessed as oxacillin MIC at 20 uM measured after 16 to 20 hrs in presence of 2% NaCl by microdilution broth method (reference value: 128 mg/L); type: functional
[4] = test system: Staphylococcus aureus; assay: Antibacterial activity against Staphylococcus aureus USA200-NRS383 measured after 16 to 20 hrs in presence of 2% NaCl by microdilution broth method; type: functional
[5] = test system: Staphylococcus aureus; assay: Potentiation of oxacillin induced antibacterial activity against Staphylococcus aureus USA100-NRS382 assessed as oxacillin MIC at 8 uM measured after 16 to 20 hrs in presence of 2% NaCl by microdilution broth method (reference value: 64 mg/L); type: functional
[6] = test system: Staphylococcus aureus; assay: Antibacterial activity against Staphylococcus aureus NRS70 measured after 16 to 20 hrs in absence of 2% NaCl by microdilution broth method
[7] = test system: Staphylococcus aureus; assay: Potentiation of oxacillin induced antibacterial activity against Staphylococcus aureus Mu50 NRS1 assessed as oxacillin MIC at 20 uM measured after 16 to 20 hrs in presence of 2% NaCl by microdilution broth method (reference value: 256 mg/L); type: functional
[8] = test system: Staphylococcus aureus; assay: Potentiation of oxacillin induced antibacterial activity against Staphylococcus aureus NRS384 assessed as oxacillin MIC at 8 uM measured after 16 to 20 hrs in presence of 2% NaCl by microdilution broth method (reference value: 32 mg/L); type: functional
[9] = test system: Staphylococcus aureus; assay: Antibacterial activity against Staphylococcus aureus NRS384 measured after 16 to 20 hrs in presence of 2% NaCl by microdilution broth method; type: functional
[10] = test system: Staphylococcus aureus; assay: Potentiation of oxacillin induced antibacterial activity against Staphylococcus aureus USA200-NRS383 assessed as oxacillin MIC at 16 uM measured after 16 to 20 hrs in presence of 2% NaCl by microdilution broth method (reference value: 128 mg/L); type: functional
[11] = test system: Staphylococcus aureus; assay: Potentiation of oxacillin induced antibacterial activity against Staphylococcus aureus MW2 NRS123 assessed as oxacillin MIC at 8 uM measured after 16 to 20 hrs in presence of 2% NaCl by microdilution broth method (reference value: 16 mg/L); type: functional
[12] = test system: Staphylococcus aureus; assay: Potentiation of oxacillin induced antibacterial activity against Staphylococcus aureus MW2 NRS123 assessed as oxacillin MIC at 20 uM measured after 16 to 20 hrs in presence of 2% NaCl by microdilution broth method (reference value: 16 mg/L); type: functional
[13] = test system: Staphylococcus aureus; assay: Potentiation of oxacillin induced antibacterial activity against Staphylococcus aureus NRS70 assessed as oxacillin MIC at 16 uM measured after 16 to 20 hrs in presence of 2% NaCl by microdilution broth method (reference value: 64 mg/L); type: functional
[14] = test system: Staphylococcus aureus; assay: Potentiation of oxacillin induced antibacterial activity against Staphylococcus aureus MW2 NRS123 assessed as oxacillin MIC at 16 uM measured after 16 to 20 hrs in presence of 2% NaCl by microdilution broth method (reference value: 16 mg/L); type: functional
[15] = test system: Staphylococcus aureus; assay: Potentiation of oxacillin induced antibacterial activity against Staphylococcus aureus MRSA252 assessed as oxacillin MIC at 20 uM measured after 16 to 20 hrs in presence of 2% NaCl by microdilution broth method (reference value: 256 mg/L); type: functional
[16] = test system: Staphylococcus aureus; assay: Antibacterial activity against Staphylococcus aureus NRS119 measured after 16 to 20 hrs in presence of 2% NaCl by microdilution broth method; type: functional
[17] = test system: Staphylococcus aureus; assay: Antibacterial activity against Staphylococcus aureus Mu50 NRS1 measured after 16 to 20 hrs in presence of 2% NaCl by microdilution broth method; type: functional
[18] = test system: Staphylococcus aureus; assay: Potentiation of oxacillin induced antibacterial activity against Staphylococcus aureus MRSA252 assessed as oxacillin MIC at 8 uM measured after 16 to 20 hrs in presence of 2% NaCl by microdilution broth method (reference value: 256 mg/L); type: functional
[19] = test system: Staphylococcus aureus; assay: Potentiation of oxacillin induced antibacterial activity against Staphylococcus aureus NRS119 assessed as oxacillin MIC at 8 uM measured after 16 to 20 hrs in presence of 2% NaCl by microdilution broth method (reference value: 256 mg/L); type: functional
[20] = test system: Staphylococcus aureus; assay: Potentiation of oxacillin induced antibacterial activity against Staphylococcus aureus USA100-NRS382 assessed as oxacillin MIC at 20 uM measured after 16 to 20 hrs in presence of 2% NaCl by microdilution broth method (reference value: 64 mg/L); type: functional
[21] = test system: Staphylococcus aureus; assay: Potentiation of oxacillin induced antibacterial activity against Staphylococcus aureus NRS384 assessed as oxacillin MIC at 20 uM measured after 16 to 20 hrs in presence of 2% NaCl by microdilution broth method (reference value: 32 mg/L); type: functional
[22] = test system: Staphylococcus aureus; assay: Potentiation of oxacillin induced antibacterial activity against Staphylococcus aureus NRS119 assessed as oxacillin MIC at 20 uM measured after 16 to 20 hrs in presence of 2% NaCl by microdilution broth method (reference value: 256 mg/L); type: functional
[23] = test system: Staphylococcus aureus; assay: Potentiation of oxacillin induced antibacterial activity against Staphylococcus aureus NRS119 assessed as oxacillin MIC at 16 uM measured after 16 to 20 hrs in presence of 2% NaCl by microdilution broth method (reference value: 256 mg/L); type: functional
[24] = test system: Staphylococcus aureus; assay: Potentiation of oxacillin induced antibacterial activity against Staphylococcus aureus NRS384 assessed as oxacillin MIC at 16 uM measured after 16 to 20 hrs in presence of 2% NaCl by microdilution broth method (reference value: 32 mg/L); type: functional
[25] = test system: Staphylococcus aureus; assay: Antibacterial activity against Staphylococcus aureus MW2 NRS123 measured after 16 to 20 hrs in presence of 2% NaCl by microdilution broth method; type: functional
[26] = test system: Staphylococcus aureus; assay: Antibacterial activity against Staphylococcus aureus MRSA252 measured after 16 to 20 hrs in presence of 2% NaCl by microdilution broth method; type: functional
[27] = test system: Staphylococcus aureus; assay: Potentiation of oxacillin induced antibacterial activity against Staphylococcus aureus Mu50 NRS1 assessed as oxacillin MIC at 8 uM measured after 16 to 20 hrs in presence of 2% NaCl by microdilution broth method (reference value: 256 mg/L); type: functional
[28] = test system: Staphylococcus aureus; assay: Potentiation of oxacillin induced antibacterial activity against Staphylococcus aureus USA200-NRS383 assessed as oxacillin MIC at 8 uM measured after 16 to 20 hrs in presence of 2% NaCl by microdilution broth method (reference value: 128 mg/L); type: functional

Row | Compound | MIC [4] | MIC [5] | MIC [6] | MIC [7] | MIC [8] | MIC [9] | MIC [11] | MIC [12] | MIC [13] | MIC [14] | MIC [15] | MIC [16] | MIC [17] | MIC [18] | MIC [19] | MIC [20] | MIC [21] | MIC [22] | fold change (FC) [1] | fold change (FC) [2] | other results
1 | CS(=O)(=O)/C(C#N)=C/c1cc(Cc2ccc(Cl)c(Cl)c2)ccc1OC(F)(F)F | 32 µg/mL | 0.5 µg/mL | 8 µg/mL (≈ 17.8 µM) | ≤ 0.03 µg/mL | 0.25 µg/mL | 16 µg/mL | 0.5 µg/mL | ≤ 0.03 µg/mL | ≤ 0.03 µg/mL | 0.12 µg/mL | Active | 8 µg/mL | 32 µg/mL | 2 µg/mL | 0.06 µg/mL | ≤ 0.03 µg/mL | ≤ 0.03 µg/mL | Active | 2 - 10 | 2 - 10 | MIC [23]: 0.03 µg/mL; MIC [24]: 0.03 µg/mL; MIC [25]: ≥ 64 µg/mL; MIC [26]: 8 µg/mL; MIC [27]: 8 µg/mL; MIC [28]: ≥ 128 µg/mL
2 | CS(=O)(=O)/C(C#N)=C/c1c(F)ccc(Cc2ccc(Cl)c(Cl)c2)c1F | 16 µg/mL | 1 µg/mL | 8 µg/mL (≈ 19.9 µM) | ≤ 0.03 µg/mL | 32 µg/mL | 16 µg/mL | ≥ 16 µg/mL | ≤ 0.03 µg/mL | 0.5 µg/mL | 0.5 µg/mL | 64 µg/mL | 16 µg/mL | 16 µg/mL | 256 µg/mL | 4 µg/mL | ≤ 0.03 µg/mL | ≤ 0.03 µg/mL | Active | 2 - 10 | 2 - 10 | MIC [3]: ≥ 128 µg/mL; MIC [10]: ≥ 128 µg/mL; MIC [23]: 1 µg/mL; MIC [24]: 0.5 µg/mL; MIC [25]: 16 µg/mL; MIC [26]: 16 µg/mL; MIC [27]: 16 µg/mL; MIC [28]: ≥ 128 µg/mL

Second part, led by results:

Row | MIC [4] | MIC [5] | MIC [6] | MIC [7] | MIC [8] | MIC [9] | MIC [11] | MIC [12] | MIC [13] | MIC [14] | MIC [15] | MIC [16] | MIC [17] | MIC [18] | MIC [19] | MIC [20] | MIC [21] | MIC [22] | Compound | fold change (FC) [1] | fold change (FC) [2] | other results
3 | 16 µg/mL | 4 µg/mL | 16 µg/mL (≈ 43.2 µM) | 2 µg/mL | 8 µg/mL | 16 µg/mL | 1 µg/mL | 2 µg/mL | 2 µg/mL | 0.5 µg/mL | 128 µg/mL | 16 µg/mL | 16 µg/mL | 256 µg/mL | 32 µg/mL | 1 µg/mL | 4 µg/mL | 0.12 µg/mL | CS(=O)(=O)/C(C#N)=C/c1cc(-c2ccc(Cl)c(Cl)c2)ccc1F | 2 - 10 | 2 - 10 | MIC [3]: ≥ 128 µg/mL; MIC [10]: ≥ 128 µg/mL; MIC [23]: 0.5 µg/mL; MIC [24]: 8 µg/mL; MIC [25]: 16 µg/mL; MIC [26]: 16 µg/mL; MIC [27]: 128 µg/mL; MIC [28]: ≥ 128 µg/mL
4 | ≥ 64 µg/mL | 1 µg/mL | 8 µg/mL (≈ 20.8 µM) | 1 µg/mL | 2 µg/mL | 32 µg/mL | 4 µg/mL | ≤ 0.03 µg/mL | 0.5 µg/mL | 0.5 µg/mL | 128 µg/mL | 16 µg/mL | ≥ 64 µg/mL | 256 µg/mL | 0.5 µg/mL | 0.25 µg/mL | 0.06 µg/mL | ≤ 0.03 µg/mL | CS(=O)(=O)/C(C#N)=C/c1cc(Cc2ccc(Cl)c(Cl)c2)ccc1F | 2 - 10 | 2 - 10 | MIC [3]: ≥ 128 µg/mL; MIC [10]: ≥ 128 µg/mL; MIC [23]: 1 µg/mL; MIC [24]: 0.25 µg/mL; MIC [25]: ≥ 64 µg/mL; MIC [26]: 32 µg/mL; MIC [27]: 8 µg/mL; MIC [28]: ≥ 128 µg/mL
5 | 16 µg/mL | 0.5 µg/mL | 16 µg/mL (≈ 35.8 µM) | ≤ 0.03 µg/mL | 0.5 µg/mL | 16 µg/mL | 0.5 µg/mL | 0.25 µg/mL | 0.03 µg/mL | 0.12 µg/mL | 2 µg/mL | 16 µg/mL | 16 µg/mL | 256 µg/mL | 16 µg/mL | 0.12 µg/mL | 0.06 µg/mL | 0.12 µg/mL | N#C/C(=C\c1cc(Cc2ccc(Cl)c(Cl)c2)ccc1F)S(=O)(=O)c1ccccn1 | 2 - 10 | 2 - 10 | MIC [3]: ≥ 128 µg/mL; MIC [10]: ≥ 128 µg/mL; MIC [23]: 0.5 µg/mL; MIC [24]: 0.12 µg/mL; MIC [25]: 16 µg/mL; MIC [26]: 16 µg/mL; MIC [27]: 128 µg/mL; MIC [28]: ≥ 128 µg/mL
